Measurements published in ChEMBL document CHEMBL1687750, “Nonclinical pharmacokinetics of oseltamivir and oseltamivir carboxylate in the central nervous system” (Antimicrob Agents Chemother, 2009).

Tests used:
Plasma = assay: Cmax in perfused Sprague-Dawley rat plasma assessed as active metabolite oseltamivir carboxylate level at 30 mg/kg, iv; type: ADME, organism-based; set-up: dose 30 mg/kg, route intravenous; conditions: in vivo
In short: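 Nonfasted adult rats received 30 mg/kg in aqueous 0.9% NaCl (pH 4.0) by slow tail-vein injection over 20–30 s. Groups were sampled at 5 min and 0.25, 0.5, 1, 2, 4 and 8 h, with 4–5 rats per time point, under terminal isoflurane. Blood was taken by heart puncture and CSF from the cisterna magna. Brains were homogenized either unperfused or after transcardial saline perfusion. Samples were assayed by LC-MS/MS, and pooled composite data were analyzed noncompartmentally.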

Brain = assay: Terminal half life in non-perfused Sprague-Dawley rat brain assessed as active metabolite oseltamivir carboxylate level at 30 mg/kg, iv; type: ADME, organism-based; set-up: dose 30 mg/kg, route intravenous; conditions: in vivo
In short: (§1)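 Nonfasted Sprague-Dawley rats given 30 mg/kg i.v. in 0.9% NaCl pH 4.0 by tail vein over 20–30 s. Terminal sampling under isoflurane at 5 min, 0.25, 0.5, 1, 2, 4 and 8 h (4–5 rats/time): plasma, CSF, and brain homogenate, with or without saline perfusion. LC-MS/MS. t1/2, Vss and ratios from noncompartmental analysis of pooled composite concentrations.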

Rattus norvegicus = assay: Volume of distribution at steady state in Sprague-Dawley rat assessed as active metabolite oseltamivir carboxylate level at 30 mg/kg, iv; type: ADME, organism-based; set-up: dose 30 mg/kg, route intravenous; conditions: in vivo; in short: as §1
[1] = Prodrug conversion in 42 days old female rat liver S9 fractions assessed as oseltamivir carboxylate generation rate assessed per mg of protein per min; type: ADME, subcellular, S9 fraction
In short: (§2)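 Rat brain or liver S9 (9,000 × g supernatant; 1.0 mg protein) was incubated in triplicate with 10 µM 14C-oseltamivir (final) in 100 mM Tris-HCl pH 7.4 for 30 min at 37°C. Reactions were quenched with TCA-acetonitrile, and the fraction converted to OC was measured by radioflow HPLC with fractionation. Rate was calculated as (pmol/ml substrate × fraction hydrolyzed)/(mg protein/ml × time), minus the no-protein background.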

[2] = Prodrug conversion in 42 days old male rat brain S9 fractions assessed as conversion of oseltamivir to oseltamivir carboxylate; type: ADME, subcellular, S9 fraction; in short: as §2
[3] = Prodrug conversion in 7 days old female rat liver S9 fractions assessed as conversion of oseltamivir to oseltamivir carboxylate; type: ADME, subcellular, S9 fraction
In short: (§3)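 S9 from brain or liver (rat S9 made by homogenizing tissue in ~4 ml Tris-sucrose buffer per g, supernatant after 9,000 × g at 10°C; pooled human brain and liver S9 also used), protein by bicinchoninic acid assay. Oseltamivir: triplicate, 10 μM 14C-oseltamivir final, 1.0 mg S9 protein, 100 mM Tris-HCl pH 7.4, 30 min at 37°C, quenched with TCA-acetonitrile.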

[4] = Prodrug conversion in 42 days old male rat liver S9 fractions assessed as conversion of oseltamivir to oseltamivir carboxylate; type: ADME, subcellular, S9 fraction; in short: as §2
[5] = Prodrug conversion in commercial liver S9 fractions assessed as conversion of oseltamivir to oseltamivir carboxylate; type: ADME, subcellular, Liver S9 fraction; in short: as §3
[6] = Prodrug conversion in 7 days old female rat liver S9 fractions assessed as paranitrophenol generation rate assessed per mg of protein per min; type: ADME, subcellular, S9 fraction
[7] = Prodrug conversion in 7 days old male rat liver S9 fractions assessed as paranitrophenol generation rate assessed per mg of protein per min; type: ADME, subcellular, S9 fraction
[8] = Prodrug conversion in 42 days old female rat brain S9 fractions assessed as paranitrophenol generation rate assessed per mg of protein per min; type: ADME, tissue-based
In short: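 Control esterase activity was measured by incubating 100 µM p-nitrophenyl acetate (final) with 0.05 mg rat brain or liver S9 protein in 1.5 ml Tris-HCl pH 7.4 for 1 min at 37°C. Reactions were quenched with acetonitrile, and product was quantified by HPLC-UV against external standards. The no-protein blank rate was subtracted, and rate was expressed per mg protein per min.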

Row | Cmax (Plasma) | beta t1/2 (Brain) | Vdss (Rattus norvegicus) | Activity [1] | Activity [2] | Activity [3] | Activity [4] | Activity [5] | Activity [6] | Activity [7] | Activity [8] | SMILES
1 | 6.3 µg/mL | 30.5 min | 0.8 L/kg |  |  |  |  |  |  |  |  | CCC(CC)O[C@@H]1C=C(C(=O)O)C[C@H](N)[C@H]1NC(C)=O [OSELTAMIVIR CARBOXYLATE]
2 |  |  |  | 1.37 pmol/s | 0.16% | 0.1% | 0.63% | 3.79% | 538 nmol | 467 nmol | 70 nmol | CCOC(=O)C1=C[C@@H](OC(CC)CC)[C@H](NC(C)=O)[C@@H](N)C1 [OSELTAMIVIR]
